Test results: ChEMBL document CHEMBL3580615, “Isolation and Characterization of Dammarane-Type Saponins from Gynostemma pentaphyllum and Their Inhibitory Effects on IL-6-Induced STAT3 Activation” (J Nat Prod, 2015)

Assay: Cytotoxicity against human Hep3B cells after 48 hrs by MTT assay
Type: cell-based
Conditions: hep 3b2, 48 h
In short: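 Hep3B cells plated and grown 24 h in 96-well plates, then switched to serum-free medium. Samples added at indicated concentrations for 48 h. Viability read by MTT assay.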

| SMILES | Activity |
| --- | --- |
| CC(C)/C=C/C[C@](C)(O[C@@H]1O[C@H](CO[C@@H]2O[C@@H](C)[C@H](O)[C@@H](O)[C@H]2O)[C@@H](O)[C@H](O)[C@H]1O)[C@H]1CC[C@]2(C)[C@@H]1[C@H](O)C[C@@H]1[C@@]3(C)C[C@@H](O)[C@H](O[C@@H]4O[C@H](CO)[C@@H](O)[C@H](O)[C@H]4O[C@@H]4O[C@H](CO)[C@@H](O)[C@H](O)[C@H]4O)C(C)(C)[C@@H]3CC[C@]12C | Non-toxic |
| C[C@@H]1O[C@@H](OC[C@H]2O[C@@H](O[C@@](C)(C/C=C/C(C)(C)O)[C@H]3CC[C@]4(C)[C@@H]3[C@H](O)C[C@@H]3[C@@]5(C)C[C@@H](O)[C@H](O[C@@H]6O[C@H](CO)[C@@H](O)[C@H](O)[C@H]6O)C(C)(C)[C@@H]5CC[C@]34C)[C@H](O)[C@@H](O)[C@@H]2O)[C@H](O)[C@H](O)[C@H]1O | Non-toxic |
| CC(C)(/C=C/C[C@](C)(O[C@@H]1O[C@H](CO)[C@@H](O)[C@H](O)[C@H]1O)[C@H]1CC[C@]2(C)[C@@H]1[C@H](O)C[C@@H]1[C@@]3(C)C[C@@H](O)[C@H](O[C@@H]4O[C@H](CO)[C@@H](O)[C@H](O)[C@H]4O[C@@H]4O[C@H](CO)[C@@H](O)[C@H](O)[C@H]4O)C(C)(C)[C@@H]3CC[C@]12C)OO | Non-toxic |
| C[C@@H]1O[C@@H](OC[C@H]2O[C@@H](O[C@@](C)(C/C=C/C(C)(C)OO)[C@H]3CC[C@]4(C)[C@@H]3[C@H](O)C[C@@H]3[C@@]5(C)C[C@@H](O)[C@H](O[C@@H]6O[C@H](CO)[C@@H](O)[C@H](O)[C@H]6O[C@@H]6O[C@H](CO)[C@@H](O)[C@H](O)[C@H]6O)C(C)(C)[C@@H]5CC[C@]34C)[C@H](O)[C@@H](O)[C@@H]2O)[C@H](O)[C@H](O)[C@H]1O | Non-toxic |
| CC(C)(/C=C/C[C@](C)(O[C@@H]1O[C@H](CO[C@@H]2O[C@H](CO)[C@@H](O)[C@H](O)[C@H]2O)[C@@H](O)[C@H](O)[C@H]1O)[C@H]1CC[C@]2(C)[C@@H]1[C@H](O)C[C@@H]1[C@@]3(C)C[C@@H](O)[C@H](O)C(C)(C)[C@@H]3CC[C@]12C)OO | Non-toxic |
| C=C(C)C(=O)CC[C@](C)(O[C@@H]1O[C@H](CO[C@@H]2O[C@@H](C)[C@H](O)[C@@H](O)[C@H]2O)[C@@H](O)[C@H](O)[C@H]1O)[C@H]1CC[C@]2(C)[C@@H]1[C@H](O)C[C@@H]1[C@@]3(C)C[C@@H](O)[C@H](O[C@@H]4O[C@H](CO)[C@@H](O)[C@H](O)[C@H]4O[C@@H]4O[C@H](CO)[C@@H](O)[C@H](O)[C@H]4O)C(C)(C)[C@@H]3CC[C@]12C | Non-toxic |
| C=C(C)C(=O)CC[C@](C)(O[C@@H]1O[C@H](CO[C@@H]2O[C@H](CO)[C@@H](O)[C@H](O)[C@H]2O)[C@@H](O)[C@H](O)[C@H]1O)[C@H]1CC[C@]2(C)[C@@H]1[C@H](O)C[C@@H]1[C@@]3(C)C[C@@H](O)[C@H](O)C(C)(C)[C@@H]3CC[C@]12C | Non-toxic |
| CC(C)/C=C/C[C@](C)(O[C@@H]1O[C@H](CO[C@@H]2O[C@@H](C)[C@H](O)[C@@H](O)[C@H]2O)[C@@H](O)[C@H](O)[C@H]1O)[C@H]1CC[C@]2(C)[C@@H]1[C@H](O)C[C@@H]1[C@@]3(C)C[C@@H](O)[C@H](O[C@@H]4O[C@H](CO)[C@@H](O)[C@H](O)[C@H]4O)C(C)(C)[C@@H]3CC[C@]12C | Non-toxic |
| C=C(C)C(=O)CC[C@](C)(O[C@@H]1O[C@H](CO[C@@H]2O[C@@H](C)[C@H](O)[C@@H](O)[C@H]2O)[C@@H](O)[C@H](O)[C@H]1O)[C@H]1CC[C@]2(C)[C@@H]1[C@H](O)C[C@@H]1[C@@]3(C)C[C@@H](O)[C@H](O)C(C)(C)[C@@H]3CC[C@]12C | Non-toxic |
| CC(C)/C=C/C[C@](C)(O[C@@H]1O[C@H](CO[C@@H]2O[C@@H](C)[C@H](O)[C@@H](O)[C@H]2O)[C@@H](O)[C@H](O)[C@H]1O)[C@H]1CC[C@]2(C)[C@@H]1[C@H](O)C[C@@H]1[C@@]3(C)CC[C@H](O[C@@H]4O[C@H](CO)[C@@H](O)[C@H](O)[C@H]4O[C@@H]4O[C@H](CO)[C@@H](O)[C@H](O)[C@H]4O)C(C)(C)[C@@H]3CC[C@]12C | Non-toxic |
| CC(C)/C=C/C[C@](C)(O[C@@H]1O[C@H](CO[C@@H]2O[C@@H](C)[C@H](O)[C@@H](O)[C@H]2O)[C@@H](O)[C@H](O)[C@H]1O)[C@H]1CC[C@]2(C)[C@@H]1[C@H](O)C[C@@H]1[C@@]3(C)C[C@@H](O)[C@H](O)C(C)(C)[C@@H]3CC[C@]12C | Non-toxic |
